Reference: ChEMBL document CHEMBL1123481, “Structure-activity relationships of (arylalkyl)imidazole anticonvulsants: comparison of the (fluorenylalkyl)imidazoles with nafimidone and denzimol” (J Med Chem, 1986)

Columns and labels:
Mus musculus [1] = experiment: Effective dose in mice by pentylenetetrazole assay (administered subcutaneously); format: functional; settings: sc
Summary of the method: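 Test compound was given orally to mice. At its previously determined time of peak effect, pentylenetetrazole (110 mg/kg in water, 10 mL/kg) was injected sc into the neck skin fold. Mice were watched for 15 min for presence or absence of a clonic seizure. Where protection was bell-shaped, the value is the dose giving maximum protection.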

Mus musculus [2] = species on record: Mus musculus; experiment: Potentiation of hexobarbital-induced sleeping time in mice; format: functional
Summary of the method: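 Groups of 10 fasted mice received compound orally at 10 mg/kg in 5% acacia/water (10 mL/kg). At the compound's time of peak effect they were given hexobarbital 100 mg/kg ip, solubilized with stoichiometric NaOH. Sleeping time, measured as loss of righting reflex, was recorded to the nearest minute. Values are mean ± SEM.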

[3] = Compound was tested for its toxicity in rat; format: organism-based; settings: in vivo
Summary of the method: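 Female Fischer 344 rats were fasted and given a single oral gavage dose, four dose levels per compound, as a suspension in 10% aqueous acacia. Mortality was scored and the median lethal dose (LD50) was derived.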

Mus musculus [4] = species on record: Mus musculus; experiment: Compound was tested for time to peak anticonvulsant effect (TPE); format: functional
Summary of the method: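 Time to peak effect after oral dosing in 5% acacia/water was estimated by testing mice at 0.5, 1, 2, 3 and 4 h posttreatment in the MES and horizontal screen tests.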

Mus musculus [5] = experiment: Effective dose in mice by horizontal screen assay (administered orally); format: functional; settings: po
Summary of the method: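 Fasted, pre-trained male CF1 mice (20–25 g) were dosed orally across a range of doses, given as a suspension in 5% acacia/water. Each mouse was placed on a 13 cm square wire screen, and the screen was rotated 180°. The score was return to the top within 1 min. Time of peak effect was scanned at 0.5–4 h. Each compound was then retested at that time with at least 4 doses and 12 mice per dose.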

[6] = Compound was tested for its toxicity in rat; Ca 4550; format: organism-based; settings: in vivo

## O=C(Cn1ccnc1)c1ccc2c(c1)Cc1ccccc1-2
Mus musculus [1]
  ED50: > 200 mg/kg
Mus musculus [2]
  ST: 73.7 min
[3]
  LD50: 504 mg/kg
Mus musculus [4]
  TPE: 3 h
Mus musculus [5]
  ED50: > 1000 mg/kg
[6]
  LD50: 4550 mg/kg
